# Bioassay records deposited in PubChem by several laboratories.
# VIM-2 inhibitor – blocks Pseudomonas aeruginosa VIM-2 metallo-beta-lactamase. purified VIM-2, nitrocefin hydrolysis, epi-absorbance fluorescence. inhibition, % at 5.6 µM. 290,000 tested, 0.89% active. AID 1527;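 active = inhibition above the mean of all tested compounds plus 3 SD, cutoff set per screening run, cut at about 7.5% in these data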;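 also: red hydrolysis product quenches plate fluorescence so inhibitors raise well fluorescence; 0% = enzyme with DMSO and 100% = DMSO without enzyme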
# proCasp7 act – counter-screen for procaspase-3 activators: activators of human procaspase-7; 330,000 tested, 0.093% active; activation, % at 8.5 µM; AID 463210; recombinant procaspase-7, Ac-DEVD-pNA absorbance 405 nm; D23A/D198A/D206A triple mutant, cannot self-cleave; scale: DMSO 0, 5 µM enzyme 100;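 active = percent activation above the screen-wide mean plus 3 SD, cut at about 25% in these data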
#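 Assay system – Uncleavable procaspase-7 mutant enzyme · Quantity – 2 µM procaspase-7 mutant as dispensed · Times – 1 h preincubation, 2 h reaction · Dosing – single nominal 8.5 µM compound dose, 0.8% DMSO final · Buffer or medium – Zinc-free 50 mM HEPES buffer, pH 7.4, with NaCl and Triton X-100 · Detection – Epi-absorbance of released pNA at 405 nm, two timepoints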
# IMP-1 inh – blocks Pseudomonas aeruginosa IMP-1 metallo-beta-lactamase. purified IMP-1, nitrocefin hydrolysis, epi-absorbance fluorescence. inhibition, % at 5.6 µM. 290,000 tested, 0.45% active;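 active = inhibition above the mean plus 3 SD of all compounds in the same screening run, cut at about 4.5% in these data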;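 also: 0% = IMP-1 with DMSO and 100% = DMSO wells lacking enzyme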
#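 Assay system: purified recombinant IMP-1 beta-lactamase. Input: IMP-1 0.2 nM before substrate addition. Buffer or medium: Zinc- and detergent-supplemented HEPES buffer, pH 7.1. Schedule: 25 °C, 15 min preincubation, 25 min reaction. Signal: Epi-absorbance fluorescence, 480 nm excitation, 530 nm emission. Evaluation: percent inhibition from optical density relative to buffer-blank wells.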
# PolyA inhibitor – inhibitors of polyadenylation in S. cerevisiae; S. cerevisiae SKY197-pL101 polyadenylation reporter, beta-gal luminescence; efflux-impaired pdr1/pdr3 knockout yeast; score 100 = 6 SD above DMSO; activity score, % at 12 µM; 300,000 tested, 0.02% active; AID 1875;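 active = lowest replicate activity score at least 50, where 100 means six control SD above control mean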;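 also: yeast exposed to compound for 9 h at 30 °C; higher score means more reporter readthrough which indicates perturbed polyadenylation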
# proCasp3 act – procaspase-3 (human) activation; P42574; recombinant procaspase-3 D3A, Ac-DEVD-pNA absorbance 405 nm; activation, % at 8.5 µM; 330,000 tested, 0.11% active; AID 463141;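 active = activation above the mean of all tested compounds plus 3 SD, cut at about 21% in these data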;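 also: 0% = DMSO alone and 100% = DMSO wells spiked with extra 5 µM PC-3 D3A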
# Target sequence (P42574 whole entry D9A/D28A/D175A): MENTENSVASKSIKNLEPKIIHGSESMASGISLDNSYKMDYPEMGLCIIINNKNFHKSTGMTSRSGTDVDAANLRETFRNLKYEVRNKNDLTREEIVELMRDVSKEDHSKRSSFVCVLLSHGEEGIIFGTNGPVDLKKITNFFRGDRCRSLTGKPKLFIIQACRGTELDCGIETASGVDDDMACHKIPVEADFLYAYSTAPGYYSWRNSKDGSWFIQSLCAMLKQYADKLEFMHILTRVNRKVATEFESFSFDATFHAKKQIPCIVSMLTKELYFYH
#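 material = Procaspase-3 D3A mutant | probe or stimulus = Ac-DEVD-pNA | compound = single dose, 8.5 µM nominal compound, 0.8% DMSO | timing = 1 h preincubation, 2 h reaction | measured by = 405 nm absorbance of p-nitroaniline, reads at 0 and 120 min | benchmarks = DMSO-only low control, 5 µM PC-3 D3A high control | repeats = singlicate, each compound tested once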
# Neddyl block – blocks human cullin neddylation; 360,000 tested, 0.58% active; calls only at 25 µM; TR-FRET cullin neddylation, biochemical; in the data active = inhibition above about 36%
# Neddyl conf – cullin neddylation inhibition, confirmation | shares compounds with Neddyl block | TR-FRET cullin neddylation biochemical assay | calls only at 25 µM | 1,800 tested, 13% active | AID 652217; in the data active = inhibition above about 40%;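 also: neddylation substrate is the cullin 1 ring ligase complex with SKP2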
# Starred values were filed as active, the others as inactive; i = inactive; x = not tested or not shown; + = active, no number. In the library only some 1.7% were active in any assay of this set; here they are far more common.
SMILES,VIM-2 inhibitor,proCasp7 act,IMP-1 inh,PolyA inhibitor,proCasp3 act,Neddyl block,Neddyl conf
Cc1ccc(-c2cc3nc(-c4ccccc4)cc(N)n3n2)cc1,2,-10,-1,1,4,+,i
CCN(CC(=O)Nc1ccc(NC(C)=O)cc1)C(=O)c1oc2ccccc2c1C,x,4,x,-7,-5,i,x
CC(C)(C)c1ccc(-c2nc(C#N)c(NCCCn3ccnc3)o2)cc1,0,-2,-1,14,-6,x,x
CCCn1c(SCC(=O)N2CCCCC2)nnc1-c1ccco1,1,3,-3,3,11,i,x
CSc1ccc(/C=N/NC(=O)c2sccc2C)cc1,-2,-6,-4,0,-7,+,i
O=C(Cn1cc2c(n1)CCCCC2)N1CCc2ccccc2C1,-4,0,-1,1,-2,i,x
COc1ccc(/C=N/NC(=O)c2[nH]c3ccc(Br)cc3c2-c2ccccc2)c(C(=O)O)c1OC,-2,-6,-3,7,4,i,x
COc1ccc(C(=O)NCCS(=O)(=O)N2CCN(Cc3ccccc3)CC2)cc1,x,-5,x,6,9,i,x
CC(=O)N1CCc2cc(S(=O)(=O)NCCC(=O)N3CCc4ccccc4C3)ccc21,-1,-5,-3,0,-3,i,x
CC1(C)Cc2c(sc(NC(=O)c3ccc4c(c3)OCCO4)c2C(N)=O)C(C)(C)N1,-1,4,-2,-2,1,+,i
CCN(CC)C(=O)c1sc2nc(-c3ccccn3)[nH]c(=O)c2c1C,x,-21,x,-11,-15,i,x
NS(=O)(=O)c1cccc(NC(=O)COC(=O)Cc2ccc(S(=O)(=O)N3CCCCC3)s2)c1,-4,6,5.6*,11,0,i,x
CCCc1c(C)c(C#N)c2nc3ccccc3n2c1NCCCN1CCOCC1,1,5,2,1,1,+,i
Oc1c(Br)cc(Br)cc1C=Nc1cccc2ncccc12,x,-19,x,-2,-13,+,x
C[C@@H]1CN([C@@H](C)CO)C(=O)c2cc(/C=C/c3ccccc3)cnc2O[C@@H]1CN(C)S(=O)(=O)c1ccc(F)cc1,x,x,x,x,x,+,i
O=S(=O)(c1ccc(Cl)cc1)N1CCC(N2CCCCCC2)CC1,-2,-3,5.7*,7,3,i,x
CCOC(=O)Cc1csc(NC(=O)/C=C/c2ccc(Cl)cc2)n1,-2,10,-3,3,-1,+,i
Cc1cc(-c2ccc3c(c2)COc2c4ccccc4nn2-3)on1,x,3,x,-12,1,+,i
COc1ccc(/C=N/NC(=O)c2ccccc2O)cc1Cn1cc(Cl)cn1,0,6,-1,-2,1,+,+
COc1ccc(N2CC(C(=O)Nc3ccc4c(c3)OCCO4)CC2=O)cc1 (stereo unspecified),-3,-11,-4,3,-3,i,x
N#Cc1nc(-c2ccc(F)cc2)oc1NCCCn1ccnc1,2,-3,-2,17,-4,x,x
Cc1ncc([N+](=O)[O-])n1CCOC(=O)c1ccc(Cl)cc1Cl,9.7*,4,-3,18,-9,i,x
CCOc1cc(NC(=O)c2ccco2)c(OCC)cc1NC(=O)c1ccco1,-2,-2,-3,-14,7,x,x
O=S(=O)(Nc1ccc(-c2nc3cccnc3s2)cc1)c1cccs1,1,11,-4,1,3,x,x
Nc1ccc(C(=O)N/N=C/c2cn(Cc3cccc(F)c3)c3ccccc23)cc1,-2,x,-3,-5,x,+,i
O=C1CC(Sc2ncccc2C(=O)O)C(=O)N1 (stereo unspecified),-4,-3,-3,25,-1,i,x
CCn1c(SCC(=O)NNC(=O)c2ccco2)nnc1-c1ccco1,-3,-5,-2,-11,9,i,x
COC(C(=O)N/N=C/c1ccc(OCC(=O)N2CCOCC2)cc1)c1ccccc1 (stereo unspecified),0,7,-3,27,3,i,x
